IC50, CC50 and EC50 data for ten compounds are collected here from ChEMBL document CHEMBL4138240, “Structure-guided design, synthesis and evaluation of oxazolidinone-based inhibitors of norovirus 3CL protease” (Eur J Med Chem, 2018).

Data set [1] in a line: Inhibition of Norovirus 3CL protease using Edans-DFHLQ/GP-Dabcyl as substrate preincubated for 30 mins followed by substrate addition measured for 1 hr by FRET assay. The procedure, abridged:
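Protease preincubated at 37 °C for 30 min with serially diluted compound (up to 100 μM) or DMSO in assay buffer: 20 mM HEPES pH 8, 200 mM NaCl, 0.4 mM EDTA, 60% glycerol, 6 mM DTT. Substrate was then added. Fluorescence (ex 360/em 460 nm) was read for 1 h, with no-protease background subtracted. IC50 came from variable-slope dose-response fits.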

Data set [2] can be described thus: Cytotoxicity against human HG23 cells after 72 hrs by crystal violet staining-based assay. Format: cell-based.
The test system of a further data set is Norovirus. Briefly: Antiviral activity against Norovirus replicon infected in human HG23 cells assessed as inhibition of viral RNA replication after 48 hrs by qRT-PCR method. The format is functional, organism-based. In outline:
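HG23 cells carrying the NV replicon, confluent or semi-confluent, were given medium with compound (up to 100 μM) or DMSO (<0.1%) for 48 h. Total RNA was then extracted and viral genome quantified by real-time qRT-PCR. EC50 was derived from curve fitting.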
Background: In antiviral work, replicon cells carry a viral genome segment that copies itself.

For the compound `CC(C)C[C@@H](C(=O)N[C@@H](C[C@@H]1CCNC1=O)C(O)S(=O)(=O)O)N1CC(COc2cccc(Cl)c2)OC1=O` (mixture of isomers), in data set [1], it took 8.5 µM to reach half-maximal inhibition (IC50). Besides, in data set [2], the CC50 at 72 h was more than 100 µM. The EC50 in the data set with Norovirus (Norovirus, HG23, 48 h) was found to be 7.6 µM.
The corresponding values for `O=C1NCC[C@H]1C[C@H](NC(=O)[C@H](CC1CCCCC1)N1CC(Cc2cccc(Cl)c2)OC1=O)C(O)S(=O)(=O)O` (mixture of isomers) are 15.1 µM, 46.1 µM and 8.1 µM.
The corresponding values for `O=C[C@H](C[C@@H]1CCNC1=O)NC(=O)[C@H](CC1CCCCC1)N1CC(Cc2cccc(Cl)c2)OC1=O` (mixture of isomers) are 13.5 µM, 55.2 µM and 6.7 µM.
`CC(C)C[C@@H](C(=O)N[C@H](C=O)C[C@@H]1CCNC1=O)N1CC(COCc2cccc(Cl)c2)OC1=O` (mixture of isomers) yielded an IC50 in data set [1] of 8.1 µM. In data set [2], this compound had a CC50 at 72 h of more than 100 µM. In the data set on Norovirus (Norovirus, HG23, 48 h), the EC50 is 14.8 µM.
`CC(C)C[C@@H](C(=O)N[C@H](C=O)C[C@@H]1CCNC1=O)N1CC(COc2cccc(Cl)c2)OC1=O` (mixture of isomers): the IC50 in data set [1] was found to be 3.8 µM. For the same compound, in data set [2], the CC50 at 72 h is more than 100 µM. The EC50 in the data set on Norovirus (Norovirus, HG23, 48 h) came to 8.2 µM.
`CC(C)C[C@@H](C(=O)N[C@@H](C[C@@H]1CCNC1=O)C(O)S(=O)(=O)O)N1CC(COCc2cccc(Cl)c2)OC1=O` (mixture of isomers) showed an IC50 in data set [1] of 10.6 µM. The CC50 at 72 h in data set [2] was more than 100 µM. Further, the EC50 in the data set with Norovirus (Norovirus, HG23, 48 h) came out at 17.3 µM.
With `CC(C)C[C@@H](C(=O)N[C@H](C=O)C[C@@H]1CCNC1=O)N1CC(Cc2cccc(Cl)c2)OC1=O` (stereo in doubt; 8A), in data set [1], the IC50 was 7.3 µM. The EC50 with Norovirus (Norovirus, HG23, 48 h) came to 11.5 µM.
On to `CC(C)C[C@@H](C(=O)N[C@H](C=O)C[C@@H]1CCNC1=O)N1CC(Cc2cccc(Cl)c2)OC1=O` (stereo in doubt; 8B), for which it took 15.3 µM to reach half-maximal inhibition in data set [1] (IC50). The CC50 at 72 h in data set [2] was more than 100 µM. For the same compound, the EC50 in the data set with Norovirus came out at 15.3 µM.
In the case of `CC(C)C[C@@H](C(=O)N[C@@H](C[C@@H]1CCNC1=O)C(O)S(=O)(=O)O)N1CC(Cc2cccc(Cl)c2)OC1=O` (stereo in doubt; 12A), the IC50 in data set [1] was determined as 8.2 µM. The EC50 in the data set with Norovirus (Norovirus, HG23, 48 h) was found to be 12.3 µM.
As to `CC(C)C[C@@H](C(=O)N[C@@H](C[C@@H]1CCNC1=O)C(O)S(=O)(=O)O)N1CC(Cc2cccc(Cl)c2)OC1=O` (stereo in doubt; 12B), the IC50 in data set [1] was 13.2 µM. The compound further returned a CC50 at 72 h in data set [2] of more than 100 µM. Moreover, the EC50 in the data set on Norovirus was found to be 17.5 µM.

By IC50 is commonly meant the midpoint of a concentration-inhibition curve. Read a low IC50 as higher potency. The CC50 is the concentration that lowers cell viability or growth by half. High values mean better tolerance by the cells, low ones harm at low concentration. In general, EC50 refers to the midpoint of the concentration-response curve.
